In ChEMBL document CHEMBL1144033, “Novel trans-3,4-dimethyl-4-(3-hydroxyphenyl)piperidines as mu opioid receptor antagonists with improved opioid receptor selectivity profiles” (Bioorg Med Chem Lett, 2008):
Active and inactive are the calls of the source. The calls are words filed in the database; no cut-off is given here.

Columns and labels:
[1] = target: T1, Kappa-type opioid receptor (Homo sapiens, UniProt P41145); test: Displacement of [3H]diprenorphine from human cloned kappa opioid receptor
[2] = target: T2, Delta-type opioid receptor (Homo sapiens, UniProt P41143); test: Displacement of [3H]diprenorphine from human cloned delta opioid receptor
[3] = target: T1, Kappa-type opioid receptor; test: Displacement of [3H]diprenorphine from human cloned kappa opioid receptor at 10 uM
[4] = target: Mu-type opioid receptor (Homo sapiens) (UniProt P35372); test: Displacement of [3H]diprenorphine from human cloned mu opioid receptor at 10 uM
[5] = target: T2, Delta-type opioid receptor; test: Displacement of [3H]diprenorphine from human cloned delta opioid receptor at 10 uM
Mus musculus [6] = test: Antagonist activity on morphine-induced gastrointestinal antitransit effect in Swiss Webster mouse at 0.1 mg/kg, sc after 1 hr; type: functional; design: scale not given: the % may be the effect or the level left; details: route subcutaneous
How it was run: (§1)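 Male Swiss-Webster mice (20-25 g), fasted overnight, got vehicle (10% DMSO:20% cremophor EL:70% saline) or compound s.c. Morphine (3 mg/kg s.c.) followed 25 min later. After a further 10 min, mice received 0.3 mL charcoal meal (charcoal:flour:water 1:2:8, w/w/v). Small intestine removed 25 min later; %GIT = charcoal leading-edge distance/intestine length ×100.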

Mus musculus [7] = test: Antagonist activity on morphine-induced gastrointestinal antitransit effect in Swiss Webster mouse at 1 mg/kg, sc after 1 hr; type: functional; design: scale not given: the % may be the effect or the level left; details: route subcutaneous; how it was run: as §1
Mus musculus [8] = test: Antagonist activity on morphine-induced gastrointestinal antitransit effect in Swiss Webster mouse at 0.3 mg/kg, po after 1 hr; type: functional, organism-based; design: dose 0.3 mg/kg
Mus musculus [9] = test: Antagonist activity on morphine-induced physical dependence in Swiss Webster mouse at 10 mg/kg, po; type: functional, organism-based; design: dose 10 mg/kg

T1 sequence (P41145 whole entry): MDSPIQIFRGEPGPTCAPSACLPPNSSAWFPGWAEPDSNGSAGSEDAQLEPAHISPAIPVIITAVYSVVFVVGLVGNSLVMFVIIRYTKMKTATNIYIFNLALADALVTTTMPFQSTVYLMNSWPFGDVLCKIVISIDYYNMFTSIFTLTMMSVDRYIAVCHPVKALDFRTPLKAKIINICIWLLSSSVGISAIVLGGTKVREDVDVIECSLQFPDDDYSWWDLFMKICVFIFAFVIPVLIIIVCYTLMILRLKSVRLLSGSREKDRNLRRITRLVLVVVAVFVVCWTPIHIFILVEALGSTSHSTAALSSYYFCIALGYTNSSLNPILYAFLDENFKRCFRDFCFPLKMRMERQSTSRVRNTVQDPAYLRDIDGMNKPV
T2 sequence (P41143 whole entry): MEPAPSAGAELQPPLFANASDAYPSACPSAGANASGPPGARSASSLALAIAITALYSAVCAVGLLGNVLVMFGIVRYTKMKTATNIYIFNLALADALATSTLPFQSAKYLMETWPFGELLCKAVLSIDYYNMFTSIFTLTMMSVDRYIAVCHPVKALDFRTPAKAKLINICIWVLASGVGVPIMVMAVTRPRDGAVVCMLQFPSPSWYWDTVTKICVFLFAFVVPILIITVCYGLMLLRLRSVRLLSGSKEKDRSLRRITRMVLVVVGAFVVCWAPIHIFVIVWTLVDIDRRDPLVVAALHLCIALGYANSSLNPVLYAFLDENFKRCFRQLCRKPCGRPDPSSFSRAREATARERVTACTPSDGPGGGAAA
Mu-type opioid receptor (Homo sapiens), sequence (P35372 whole entry): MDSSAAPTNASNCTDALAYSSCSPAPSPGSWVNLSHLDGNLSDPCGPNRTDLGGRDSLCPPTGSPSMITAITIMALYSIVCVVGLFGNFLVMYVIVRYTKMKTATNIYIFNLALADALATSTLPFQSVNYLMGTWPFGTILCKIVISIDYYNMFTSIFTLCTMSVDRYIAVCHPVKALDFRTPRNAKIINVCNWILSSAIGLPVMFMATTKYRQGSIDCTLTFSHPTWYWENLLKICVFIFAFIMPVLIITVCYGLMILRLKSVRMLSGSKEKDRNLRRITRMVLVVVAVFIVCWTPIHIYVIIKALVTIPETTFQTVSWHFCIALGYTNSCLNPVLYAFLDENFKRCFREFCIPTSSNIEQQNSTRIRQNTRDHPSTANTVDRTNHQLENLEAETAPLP

Row | SMILES | Ki [1] [nM] | Ki [2] [nM] | also measured
1 | C[C@H]1CN(CCC(=O)N(Cc2ccc(-c3ccccc3)cc2)[C@@H](Cc2ccccc2)C(=O)O)CC[C@@]1(C)c1cccc(O)c1 | 230 | 52 | –
2 | C[C@H]1CN(C[C@H](Cc2ccccc2)C(=O)N[C@@H](Cc2ccccc2)C(=O)O)CC[C@@]1(C)c1cccc(O)c1 | 250 | 15 | –
3 | C[C@H]1CN(C[C@H](Cc2ccccc2)C(=O)N[C@@H](Cc2cccc3ccccc23)C(=O)O)CC[C@@]1(C)c1cccc(O)c1 | 83 | 31 | –
4 | CCN(C(=O)CCN1CC[C@@](C)(c2cccc(O)c2)[C@@H](C)C1)[C@@H](Cc1ccccc1)C(=O)O | – | 510 | inhibition [3]: 44%
5 | C[C@H]1CN(CCC(=O)N[C@@H](CC2CCCCC2)C(=O)O)CC[C@@]1(C)c1cccc(O)c1 | – | 170 | inhibition [3]: 44%
6 | C[C@H]1CN(CCC(=O)N[C@@H](Cc2ccc(-c3ccccc3)cc2)C(=O)O)CC[C@@]1(C)c1cccc(O)c1 | 1100 | 160 | –
7 | C[C@H]1CN(CCC(=O)N(C)[C@@H](Cc2ccccc2)C(=O)O)CC[C@@]1(C)c1cccc(O)c1 | – | 620 | inhibition [3]: 35%
8 | C[C@H]1CN(C[C@H](Cc2ccccc2)C(=O)N[C@@H](CCc2ccccc2)C(=O)O)CC[C@@]1(C)c1cccc(O)c1 | 510 | 10 | –
9 | C[C@H]1CN(CCC(=O)N(CCc2ccccc2)[C@@H](Cc2ccccc2)C(=O)O)CC[C@@]1(C)c1cccc(O)c1 | 1200 | – | –
10 | C[C@H]1CN(CCC(=O)N[C@@H](CCCCN)C(=O)O)CC[C@@]1(C)c1cccc(O)c1 | – | – | inhibition [4]: 45%; inhibition [3]: 3%; inhibition [5]: 11%
11 | C[C@@H](NC(=O)[C@@H](Cc1ccccc1)CN1CC[C@@](C)(c2cccc(O)c2)[C@@H](C)C1)C(=O)O | 910 | 74 | –
12 | CC(C)CN(C(=O)CCN1CC[C@@](C)(c2cccc(O)c2)[C@@H](C)C1)[C@@H](Cc1ccccc1)C(=O)O | 2200 | – | –
13 | C[C@H]1CN(C[C@H](Cc2ccccc2)C(=O)N[C@@H](Cc2ccc3ccccc3c2)C(=O)O)CC[C@@]1(C)c1cccc(O)c1 | 240 | 3.2 | –
14 | C[C@H]1CN(C[C@H](Cc2ccccc2)C(=O)N[C@@H](Cc2ccc(-c3ccccc3)cc2)C(=O)O)CC[C@@]1(C)c1cccc(O)c1 | 160 | 8.3 | –
15 | C[C@H]1CN(CCC(=O)N(Cc2ccccc2)[C@@H](Cc2ccccc2)C(=O)O)CC[C@@]1(C)c1cccc(O)c1 | 550 | 39 | –
16 | C[C@H]1CN(CCC(=O)NCC(=O)O)CC[C@@]1(C)c1cccc(O)c1 | – | – | inhibition [4]: 20%; inhibition [3]: 4%; inhibition [5]: 5%
17 | C[C@H](NC(=O)[C@@H](Cc1ccccc1)CN1CC[C@@](C)(c2cccc(O)c2)[C@@H](C)C1)C(=O)O | 67 | 22 | –
18 | C[C@H]1CN(C[C@H](Cc2ccccc2)C(=O)N[C@@H](CC(=O)O)C(=O)O)CC[C@@]1(C)c1cccc(O)c1 | – | 500 | inhibition [3]: 27%
19 | C[C@H]1CN(C[C@H](Cc2ccccc2)C(=O)N[C@@H](CCCCN)C(=O)O)CC[C@@]1(C)c1cccc(O)c1 | – | – | Activity (Mus musculus [6]): 64%; Activity (Mus musculus [7]): 82%; Activity (Mus musculus [8]): Active; Activity (Mus musculus [9]): inactive
20 | C[C@H]1CN(C[C@H](Cc2ccccc2)C(=O)N[C@@H](CC2CCCCC2)C(=O)O)CC[C@@]1(C)c1cccc(O)c1 | 720 | 15 | –
21 | C[C@H]1CN(CCC(=O)N(CC2CC2)[C@@H](Cc2ccccc2)C(=O)O)CC[C@@]1(C)c1cccc(O)c1 | 2200 | 100 | –
22 | C[C@H]1CN(CCC(=O)N(Cc2cccc(Cl)c2)[C@@H](Cc2ccccc2)C(=O)O)CC[C@@]1(C)c1cccc(O)c1 | 460 | 24 | –
23 | C[C@H]1CN(CCC(=O)N(c2ccccc2)[C@@H](Cc2ccccc2)C(=O)O)CC[C@@]1(C)c1cccc(O)c1 | 1400 | 67 | –
24 | C[C@H]1CN(C[C@H](Cc2ccccc2)C(=O)NCC(=O)O)CC[C@@]1(C)c1cccc(O)c1 [ALVIMOPAN] | 100 | 12 | Activity (Mus musculus [6]): 69%
25 | C[C@H]1CN(CCC(=O)N[C@@H](Cc2ccccc2)C(=O)O)CC[C@@]1(C)c1cccc(O)c1 | – | 990 | inhibition [3]: 39%
26 | C[C@H]1CN(CCC(=O)N[C@@H](CCc2ccccc2)C(=O)O)CC[C@@]1(C)c1cccc(O)c1 | 690 | 360 | –
27 | C[C@H]1CN(C[C@H](Cc2ccccc2)C(=O)N[C@@H](CCC(=O)O)C(=O)O)CC[C@@]1(C)c1cccc(O)c1 | – | 360 | inhibition [3]: 26%
